Test results taken from ChEMBL document CHEMBL1772977, “Synthesis and biological evaluation of novel 4-benzylpiperazine ligands for sigma-1 receptor imaging” (Bioorg Med Chem, 2011).

What was measured:
[1] = biological target: Sigma non-opioid intracellular receptor 1 (Rattus norvegicus, UniProt Q9R0C9); assay: Displacement of (+)-[3H]pentazocine from sigma 1 receptor in rat brain membranes by competitive binding assay; assay type: cell membranes
Method in brief: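 Sigma-1 competition binding used rat brain membranes as receptor material with (+)-[3H]pentazocine as radioligand. Ki was derived by Cheng–Prusoff from at least three independent experiments, each in triplicate, and is reported as mean ± SD.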

[2] = Displacement of [3H]ditolylguanidine from sigma 2 receptor in rat liver membrane by competitive binding assay; assay type: cell membranes
Method in brief: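 Sigma-2 competition binding used rat liver membranes with [3H]ditolylguanidine as radioligand. 10 µM dextrallorphan was present to mask sigma-1 sites. Ki was derived by Cheng–Prusoff from at least three independent experiments, each in triplicate, and is reported as mean ± SD.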

Chain of Sigma non-opioid intracellular receptor 1 (Q9R0C9 whole entry): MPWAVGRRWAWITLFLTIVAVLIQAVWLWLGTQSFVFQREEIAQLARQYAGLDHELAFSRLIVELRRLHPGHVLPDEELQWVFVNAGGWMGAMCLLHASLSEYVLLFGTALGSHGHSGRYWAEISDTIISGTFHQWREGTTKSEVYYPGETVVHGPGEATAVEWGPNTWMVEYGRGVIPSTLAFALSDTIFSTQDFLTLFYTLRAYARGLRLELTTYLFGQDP

| Compound | Ki [1] | Ki [2] |
| --- | --- | --- |
| Brc1ccc(CN2CCN(Cc3ccc4c(c3)OCO4)CC2)cc1 | 0.78 nM | 40.5 nM |
| Ic1ccc(CN2CCN(Cc3ccc4c(c3)OCO4)CC2)cc1 | 0.8 nM | 61.1 nM |
| Fc1ccc(CN2CCN(Cc3ccc4c(c3)OCO4)CC2)cc1 | 0.85 nM | 52.2 nM |
